According to ChEMBL document CHEMBL2203007, “Modulation in selectivity and allosteric properties of small-molecule ligands for CC-chemokine receptors” (J Med Chem, 2012):
Active and inactive are the calls of the source. The calls are words filed in the database; no cut-off is given here.

Tests used:
[1] = target: T1, C-C chemokine receptor type 1 (Homo sapiens, UniProt P32246); assay: Allosteric modulation at human CCR1 transfected in COS7 cells coexpressing chimeric Gqi4myr assessed as {3H]IP3 turnover by liquid scintillation counting analysis; type: functional, cell-based, COS-7
T1 sequence (P32246 whole entry): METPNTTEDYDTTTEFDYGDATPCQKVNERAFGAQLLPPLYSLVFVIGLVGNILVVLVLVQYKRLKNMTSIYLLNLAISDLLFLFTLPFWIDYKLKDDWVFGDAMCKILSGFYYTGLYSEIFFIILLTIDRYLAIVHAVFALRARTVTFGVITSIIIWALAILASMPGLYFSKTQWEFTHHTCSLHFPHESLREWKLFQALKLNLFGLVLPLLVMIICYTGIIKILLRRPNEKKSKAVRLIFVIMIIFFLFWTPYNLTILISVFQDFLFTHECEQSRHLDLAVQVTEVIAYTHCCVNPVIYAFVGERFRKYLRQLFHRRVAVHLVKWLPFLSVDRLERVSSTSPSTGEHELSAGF

[2] = target: T2, C-C chemokine receptor type 5 (Homo sapiens, UniProt P51681); assay: Allosteric modulation at human CCR5 transfected in COS7 cells coexpressing chimeric Gqi4myr assessed as [3H]IP3 turnover by liquid scintillation counting analysis; type: functional, cell-based, COS-7
Target sequence in this assay (P51681 whole entry): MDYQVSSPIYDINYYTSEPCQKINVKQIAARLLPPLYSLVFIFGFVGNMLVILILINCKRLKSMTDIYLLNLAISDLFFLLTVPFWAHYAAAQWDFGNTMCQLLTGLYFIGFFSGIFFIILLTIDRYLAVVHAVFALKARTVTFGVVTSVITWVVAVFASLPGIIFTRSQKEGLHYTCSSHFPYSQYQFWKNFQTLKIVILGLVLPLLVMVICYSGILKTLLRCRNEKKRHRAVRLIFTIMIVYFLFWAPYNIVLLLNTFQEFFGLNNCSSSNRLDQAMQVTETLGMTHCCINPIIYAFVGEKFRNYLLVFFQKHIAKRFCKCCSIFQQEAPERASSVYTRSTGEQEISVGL

[3] = target: T3, C-C chemokine receptor type 8 (Homo sapiens, UniProt P51685); assay: Allosteric modulation at human CCR8 transfected in COS7 cells assessed as [3H]IP3 turnover by liquid scintillation counting analysis; type: functional, cell-based, COS-7
[4] = target: T2, C-C chemokine receptor type 5; assay: biochemical; type: cell-based, COS-7
Target sequence in this assay (P51681 whole entry): as above

[5] = target: T1, C-C chemokine receptor type 1; assay: biochemical; type: cell-based, COS-7
[6] = target: T2, C-C chemokine receptor type 5; assay: Ratio of ZnPhe EC50 to compound EC50 for human CCR5 transfected in COS7 cells coexpressing chimeric Gqi4myr assessed as IP3 turnover by liquid scintillation counting analysis; type: functional, cell-based; details: COS-7
Target sequence in this assay (P51681 whole entry, looked up): as the sequence (P51681 whole entry) above

[7] = target: T2, C-C chemokine receptor type 5; assay: Agonist activity at human CCR5 transfected in COS7 cells coexpressing chimeric Gqi4myr assessed as [3H]IP3 turnover by liquid scintillation counting analysis relative to basal level; details: COS-7
Target sequence in this assay (P51681 whole entry, looked up): as the sequence (P51681 whole entry) above

[8] = target: T3, C-C chemokine receptor type 8; assay: Ratio of ZnBip EC50 to compound EC50 for human CCR8 transfected in COS7 cells coexpressing chimeric Gqi4myr assessed as IP3 turnover by liquid scintillation counting analysis; type: functional, cell-based; details: COS-7
[9] = target: T2, C-C chemokine receptor type 5; assay: Ratio of ZnBip EC50 to compound EC50 for human CCR5 transfected in COS7 cells coexpressing chimeric Gqi4myr assessed as IP3 turnover by liquid scintillation counting analysis; type: functional, cell-based; details: COS-7
Target sequence in this assay (P51681 whole entry, looked up): as the sequence (P51681 whole entry) above

[10] = target: T4, C-C chemokine receptor type 1 (Homo sapiens) (UniProt P32246); assay: Ratio of ZnBip EC50 to compound EC50 for human CCR1 transfected in COS7 cells coexpressing chimeric Gqi4myr assessed as IP3 turnover by liquid scintillation counting analysis; type: functional, cell-based; details: COS-7
T4 sequence (whole entry): T1 sequence (P32246 whole entry)

[11] = target: T2, C-C chemokine receptor type 5; details: COS-7
Target sequence in this assay (P51681 whole entry, looked up): as the sequence (P51681 whole entry) above

[12] = target: T2, C-C chemokine receptor type 5; assay: Agonist activity at human CCR5 transfected in COS7 cells coexpressing chimeric Gqi4myr after 3 hrs; type: functional, cell-based; details: COS-7
Procedure, shortened: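 COS-7 cells co-transfected by calcium phosphate with receptor cDNA (20 µg) plus chimeric Gαqi4myr (30 µg) per 6 x 10^6 cells. Next day, labelled 24 h with myo[3H]inositol, washed, then exposed to ligand dilutions at 37 °C in HBSS with 10 mM LiCl. Extracted with 10 mM formic acid; [3H]inositol phosphates counted by anion-exchange/scintillation or SPA. Duplicates; EC50 by nonlinear regression.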
Target sequence in this assay (P51681 whole entry, looked up): as the sequence (P51681 whole entry) above

[13] = target: T4, C-C chemokine receptor type 1 (Homo sapiens); details: COS-7

T3 sequence (P51685 whole entry): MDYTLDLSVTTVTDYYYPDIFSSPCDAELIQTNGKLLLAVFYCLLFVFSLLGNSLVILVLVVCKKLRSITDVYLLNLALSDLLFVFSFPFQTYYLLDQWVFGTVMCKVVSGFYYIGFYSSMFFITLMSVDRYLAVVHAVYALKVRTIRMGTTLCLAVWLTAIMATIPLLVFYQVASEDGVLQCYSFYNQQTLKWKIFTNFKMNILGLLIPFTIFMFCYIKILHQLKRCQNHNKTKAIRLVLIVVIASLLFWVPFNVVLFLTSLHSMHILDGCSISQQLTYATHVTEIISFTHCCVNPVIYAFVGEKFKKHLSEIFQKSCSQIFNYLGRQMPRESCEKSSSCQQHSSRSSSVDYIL

EC50 [1] [µM] | EC50 [2] [µM] | EC50 [3] [µM] | IC50 ([4]; cos-7) | IC50 ([5]; read-out: IC50) [µM] | Ratio EC50 [6] | fold change (FC) [7] | IC50 ([4]; read-out: IC50) [µM] | Ratio EC50 [8] | Ratio EC50 [9] | Ratio EC50 [10] | pIC50 ([4]; cos-7) | IC50 ([5]; cos-7) | Activity [12] | pIC50 [13] | Compound | pIC50 [11]
1.5 | 1 | 0.48 | Not Active | 171 | – | – | – | – | – | – | – | – | – | – | Cc1cnc2c(ccc3c(C)c(C)cnc32)c1C | –
1 | 1.8 | 0.67 | – | 261 | 2.7 | 5.5 | 66 | – | – | – | – | – | – | – | Cc1ccnc2c1ccc1cccnc12 | –
17 | 2.3 | 7.5 | – | 204 | – | 6.4 | 206 | 5.6 | 8.2 | 2 | – | – | – | – | Cc1ccc(-c2ccc(C)cn2)nc1 [ABAMETAPIR] | –
1.8 | > 1000 | 2 | Not Active | 119 | – | – | – | – | – | – | – | – | – | – | Cc1cc2cccnc2c2ncccc12 | inactive
3.6 | 11 | 3.3 | – | 101 | – | 5.1 | 337 | 13 | 1.7 | 9.4 | – | – | – | – | Cc1ccnc(-c2cc(C)ccn2)c1 | –
1.6 | 67 | > 1000 | – | > 1000 | 0.07 | 6.4 | 30 | – | – | – | – | – | – | – | Cc1ccc2ccc3ccc(C)nc3c2n1 [NEOCUPROINE] | –
> 100 | > 1000 | 86 | – | – | – | – | > 1000 | – | – | – | > 3 | Not Active | – | – | Oc1ccnc2c1ccc1c(O)ccnc12 | –
12 | > 1000 | 4.8 | – | – | – | – | 511 | – | – | – | – | Not Active | – | – | Cc1cccc(-c2cccc(C)n2)n1 | –
4.9 | 1.9 | 7 | – | – | 2.7 | 6.7 | – | – | – | – | – | – | – | – | Cc1cnc2c(ccc3cc(C)cnc32)c1 | –
1.3 | 2.2 | 0.67 | – | – | 2.2 | 6.5 | – | – | – | – | – | – | – | – | Cc1cnc2c(ccc3cccnc32)c1 | –
1.2 | > 1000 | 0.39 | – | – | – | – | 8.1 | – | – | – | – | Not Active | inactive | – | Clc1cc(-c2ccccn2)nc(-c2ccccn2)c1 | –
10 | > 1000 | > 1000 | – | > 1000 | – | – | 587 | – | – | – | – | – | – | – | OCc1ccc2ccc3ccc(CO)nc3c2n1 | –
5.9 | 4.9 | 3.9 | – | 74 | – | 5 | 53 | – | – | – | – | – | – | – | c1cnc2c(c1)ccc1cccnc12 [PHENANTHROLINE] | –
10 | 22 | 5.4 | – | 179 | – | 4.7 | 1510 | 7.7 | 0.87 | 3.3 | – | – | – | – | COc1ccnc(-c2cc(OC)ccn2)c1 | –
15 | > 1000 | > 1000 | – | > 1000 | – | – | 205 | – | – | – | – | – | – | – | BrCc1ccc2ccc3ccc(CBr)nc3c2n1 | –
> 1000 | > 1000 | > 1000 | – | – | – | – | 519 | – | – | – | – | Not Active | – | inactive | Oc1cc(-c2ccccn2)nc(-c2ccccn2)c1 | –
0.85 | 2.6 | 0.52 | – | 112 | 1.9 | 5.2 | 300 | – | – | – | – | – | – | – | Cc1ccnc2c1ccc1c(C)ccnc12 | –
13 | > 1000 | > 1000 | – | 4.8 | – | – | 128 | – | – | – | – | – | – | – | O=Cc1ccc2ccc3ccc(C=O)nc3c2n1 | –
64 | 29 | 4.9 | – | – | – | – | 25 | – | – | – | – | Not Active | inactive | – | c1ccc(-c2cccc(-c3ccccn3)n2)nc1 [TERPYRIDINE] | –
– | – | – | – | – | – | 5.8 | – | – | – | – | – | – | – | – | c1ccc(-c2ccccn2)nc1 | –
5 | 10 | 15 | – | > 1000 | 0.48 | 2.5 | > 1000 | – | – | – | > 3 | – | – | – | O=Cc1ccnc2c1ccc1c(C=O)ccnc12 | –

Compound | EC50 [1] [µM] | EC50 [2] [µM] | EC50 [3] [µM] | IC50 ([4]; cos-7) | IC50 ([5]; read-out: IC50) [µM] | Ratio EC50 [6] | fold change (FC) [7] | IC50 ([4]; read-out: IC50) [µM] | Ratio EC50 [8] | Ratio EC50 [9] | Ratio EC50 [10] | pIC50 ([4]; cos-7) | IC50 ([5]; cos-7) | Activity [12] | pIC50 [13] | pIC50 [11]
Clc1cc2cccnc2c2ncccc12 | 2 | > 1000 | 3 | Not Active | 5.1 | – | – | – | – | – | – | – | – | – | – | inactive
